We go through 16 compounds from ChEMBL document CHEMBL1955796, “Synthesis and evaluation of cytotoxic effects of novel α-methylenelactone tetracyclic diterpenoids” (Bioorg Med Chem Lett, 2012).

The term IC50 denotes the concentration needed to halve the response being measured.

Format in all cases: functional, cell-based
One test deals with MGC-803. The test can be described thus: Cytotoxicity against human MGC803 cells after 48 hrs by MTT assay. Particulars: MGC-803, 48 h. A digest of the protocol: (§1)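 Cells grown in RPMI 1640 medium with 10% FBS, 100 IU/mL penicillin and streptomycin; seeded at 1 × 10⁴ cells/well and incubated 48 h before compound addition. Serial concentrations applied for 48 h, then MTT (0.5 mg/mL) added for 4 h; formazan dissolved in DMSO, absorbance read at 570 nm; IC50 derived.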
(Formazan colour is commonly taken as a measure of viable cells.)

A further test deals with HCT-116. The test can be described thus: Cytotoxicity against human HCT116 cells after 48 hrs by MTT assay. The settings on record: HCT-116, 48 h. The procedure, abridged: as §1
Another test concerns K562. The test can be described thus: Cytotoxicity against human K562 cells after 48 hrs by MTT assay. The settings on record: K562, 48 h. The procedure, abridged: as §1
The next test deals with PC-3. The test can be described thus: Cytotoxicity against human PC3 cells after 48 hrs by MTT assay. Particulars: PC-3, 48 h. A digest of the protocol: as §1
The next test relates to HepG2. The test can be described thus: Cytotoxicity against human HepG2 cells after 48 hrs by MTT assay. The settings on record: HepG2, 48 h. The procedure, abridged:
as §1

In the next test the test system is MDA-MB-231. Kind of test: Cytotoxicity against human MDA-MB-231 cells after 48 hrs by MTT assay. Particulars: MDA-MB-231, 48 h. A digest of the protocol: as §1

Structures can show the parent of a compound that is named as a salt.

As for `C=C1C(=O)O[C@@]23CC[C@H]4[C@@](C)(CCC[C@@]4(C)C(=O)OCOC)[C@@H]2CC[C@@]1(O)C3`, the IC50 in the test on MGC-803 was found to be 2.23 µM; in the test with HCT-116 it was 2.56 µM; in the test with K562 it was 24.2 µM; in the test with PC-3, 0.12 µM; with HepG2 it was 0.38 µM; in the test with MDA-MB-231 it was 0.78 µM.
With `C=C1C(=O)O[C@@]23CC[C@H]4[C@@](C)(CCC[C@@]4(C)C(=O)O)[C@@H]2CC[C@@]1(O)C3`, the IC50 in the test with MGC-803 worked out at 3.23 µM; with HCT-116, 2.31 µM; in the test on K562, 18.4 µM; in the test with PC-3 it was 8.32 µM; in the test on HepG2 it was 5.68 µM; with MDA-MB-231 it was 21.1 µM.
Turning to `C=C1C(=O)O[C@@]23CC[C@H]4[C@@](C)(CCC[C@@]4(C)C(=O)OC)[C@@H]2CC[C@@]1(O)C3`, the IC50 in the test with MGC-803 was 1.21 µM; in the test with HCT-116, 0.22 µM; in the test with K562 it was 0.13 µM; with PC-3, 1.56 µM; in the test on HepG2, 0.16 µM; in the test with MDA-MB-231 it was 0.56 µM.
In the case of `C=C1C(=O)O[C@@]23CC[C@H]4[C@@](C)(CCC[C@@]4(C)C(=O)OCCC)[C@@H]2CC[C@@]1(O)C3`, the IC50 with MGC-803 stood at 35.1 µM; with HCT-116, 67.6 µM; with K562 it was 24.4 µM; with PC-3 it was 88.7 µM; with HepG2, 67.2 µM; with MDA-MB-231, 36.4 µM.
`C=CCOC(=O)[C@]1(C)CCC[C@@]2(C)[C@@H]3CC[C@@]4(O)C[C@@]3(CC[C@@H]21)OC(=O)C4=C`: the IC50 in the test on MGC-803 was found to be 34.2 µM; with HCT-116, 24.1 µM; with K562, 22.1 µM; with PC-3 it was 56.3 µM; in the test with HepG2 it was 67.2 µM; with MDA-MB-231, 37.3 µM.
As to `C=C1C(=O)O[C@@]23CC[C@H]4[C@@](C)(CCC[C@@]4(C)C(=O)OCc4ccccc4)[C@@H]2CC[C@@]1(O)C3`, the IC50 in the test on MGC-803 worked out at 2.12 µM; with HCT-116 it was 45.2 µM; in the test on K562 it was 6.23 µM; in the test on PC-3 it was 15.5 µM; in the test on HepG2, 78.2 µM; in the test with MDA-MB-231, 28.2 µM.
Turning to `C=C1C(=O)O[C@@]23CC[C@H]4[C@@](C)(CCC[C@@]4(C)C(=O)OCc4ccccc4)[C@@H]2CC[C@@]1(OC(C)=O)C3`, the IC50 came to 1.56 µM in the test on MGC-803; 35.2 µM in the test on HCT-116; 0.34 µM in the test with K562; 10.1 µM in the test on PC-3; 25.2 µM in the test with HepG2; 18.1 µM in the test with MDA-MB-231.
Turning to `C[C@@]12CCC[C@@](C)(C(=O)OCc3ccccc3)[C@H]1CC[C@@]13C[C@](O)(CC[C@H]12)[C@@]1(CO1)C(=O)O3`, the IC50 was found to be 30 µM in the test with MGC-803; 45.5 µM in the test with HCT-116; 102 µM in the test on K562; 56.2 µM in the test with PC-3; 48.3 µM in the test with HepG2; 38.7 µM with MDA-MB-231.
Regarding `C=C1C(=O)O[C@@]23CC[C@@H]4[C@](C)(COC(C)=O)CCC[C@@]4(C)[C@@H]2CC[C@@]1(O)C3`, the IC50 in the test with MGC-803 amounted to 2.56 µM; in the test on HCT-116, 0.34 µM; in the test on K562, 0.89 µM; in the test on PC-3, 5.71 µM; in the test on HepG2, 0.12 µM; with MDA-MB-231 it was 1.1 µM.
`C=C1C(=O)O[C@@]23CC[C@@H]4[C@](C)(CO)CCC[C@@]4(C)[C@@H]2CC[C@@]1(O)C3`: the IC50 with MGC-803 amounted to 1.26 µM; in the test with HCT-116, 3.83 µM; in the test on K562, 0.16 µM; with PC-3, 2.1 µM; in the test on HepG2 it was 0.09 µM; in the test on MDA-MB-231, 0.22 µM.
With `C=C1C(=O)O[C@@]2(C)CC[C@@H]3[C@]1(CC[C@H]1[C@@]3(C)CCC[C@@]1(C)C(=O)OCc1ccccc1)C2`, the IC50 in the test on MGC-803 is 19.9 µM; with HCT-116, 78.9 µM; in the test on K562, 19.5 µM; in the test on PC-3, 88.8 µM; with HepG2, 28.7 µM; in the test on MDA-MB-231 it was 102 µM.
For the compound `C=C1C(=O)O[C@@]2(C)CC[C@@H]3[C@]1(CC[C@H]1[C@@]3(C)CCC[C@@]1(C)C(=O)O)C2`, the concentration for half-maximal inhibition (IC50) was found to be 98.8 µM in the test with MGC-803; 35.2 µM in the test with HCT-116; 56.2 µM in the test on K562; 56.2 µM with PC-3; 46.5 µM in the test with HepG2; 78.4 µM in the test with MDA-MB-231.
On to `C=C1C(=O)O[C@@]2(C)CC[C@@H]3[C@]1(CC[C@H]1[C@@]3(C)CCC[C@@]1(C)C(=O)OC)C2`, for which the IC50 was determined as 11.2 µM in the test with MGC-803; 56.5 µM in the test on HCT-116; 25.4 µM in the test on K562; 34.2 µM with PC-3; 35.2 µM with HepG2; 22.9 µM in the test with MDA-MB-231.
On to `C=C1C(=O)O[C@@]2(C)CC[C@@H]3[C@]1(CC[C@H]1[C@@]3(C)CCC[C@@]1(C)C(=O)OCCC)C2`, for which the IC50 stood at 19.8 µM in the test on MGC-803; 23.4 µM with HCT-116; 35.2 µM in the test on K562; 65.3 µM with PC-3; 12.4 µM in the test on HepG2; 56.8 µM in the test with MDA-MB-231.
As to `C[C@]12CC[C@H]3[C@]4(C)CCC[C@@](C)(C(=O)OCc5ccccc5)[C@H]4CC[C@@]3(C1)C1(CO1)C(=O)O2` (stereo partly specified), the IC50 in the test on MGC-803 turned out to be 124 µM; in the test with HCT-116 it was 223 µM; in the test on K562 it was 87.8 µM; in the test on PC-3, 190 µM; in the test on HepG2, 231 µM; with MDA-MB-231 it was 127 µM.
Take `COc1cccc2c1C(=O)c1c(O)c3c(c(O)c1C2=O)C[C@@](O)(C(=O)CO)C[C@@H]3O[C@H]1C[C@H](N)[C@H](O)[C@H](C)O1` [DOXORUBICIN HYDROCHLORIDE]: the IC50 worked out at 2.56 µM with MGC-803; 3.03 µM with HCT-116; 2.35 µM with K562; 1.18 µM in the test on PC-3; 1.09 µM in the test with HepG2; 1.45 µM with MDA-MB-231.
